The text below walks through data of ChEMBL document CHEMBL1629438, “Selective peroxisome proliferator-activated receptor δ isosteric selenium agonists as potent anti-atherogenic agents in vivo” (Bioorg Med Chem Lett, 2010).

What all share (assay type): functional, cell-based
The target in test [1] is T1, Peroxisome proliferator-activated receptor delta (Homo sapiens, UniProt Q03181).
T1 sequence (Q03181 whole entry): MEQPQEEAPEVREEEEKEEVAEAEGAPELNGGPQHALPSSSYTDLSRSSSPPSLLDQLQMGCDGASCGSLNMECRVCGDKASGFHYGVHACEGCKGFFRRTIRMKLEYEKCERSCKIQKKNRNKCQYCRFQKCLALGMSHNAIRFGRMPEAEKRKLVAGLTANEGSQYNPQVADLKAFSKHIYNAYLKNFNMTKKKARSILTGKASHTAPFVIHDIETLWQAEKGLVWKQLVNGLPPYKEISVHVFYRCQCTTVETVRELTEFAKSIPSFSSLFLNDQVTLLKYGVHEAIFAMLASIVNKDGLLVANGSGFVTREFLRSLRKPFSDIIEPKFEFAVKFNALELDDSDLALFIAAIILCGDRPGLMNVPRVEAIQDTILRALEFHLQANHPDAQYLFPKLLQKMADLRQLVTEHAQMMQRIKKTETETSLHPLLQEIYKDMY
The test is described as follows: Agonist activity at human PPAR-delta expressed in african green monkey CV-1 cells after 24 hrs by luciferase reporter gene assay. The method in brief:
(§1)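 Cell-based co-transfection reporter assay, with EC50 values derived for each PPAR subtype.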

The target of test [2] is T2, Peroxisome proliferator-activated receptor gamma (Homo sapiens, UniProt P37231).
T2 sequence (P37231 whole entry): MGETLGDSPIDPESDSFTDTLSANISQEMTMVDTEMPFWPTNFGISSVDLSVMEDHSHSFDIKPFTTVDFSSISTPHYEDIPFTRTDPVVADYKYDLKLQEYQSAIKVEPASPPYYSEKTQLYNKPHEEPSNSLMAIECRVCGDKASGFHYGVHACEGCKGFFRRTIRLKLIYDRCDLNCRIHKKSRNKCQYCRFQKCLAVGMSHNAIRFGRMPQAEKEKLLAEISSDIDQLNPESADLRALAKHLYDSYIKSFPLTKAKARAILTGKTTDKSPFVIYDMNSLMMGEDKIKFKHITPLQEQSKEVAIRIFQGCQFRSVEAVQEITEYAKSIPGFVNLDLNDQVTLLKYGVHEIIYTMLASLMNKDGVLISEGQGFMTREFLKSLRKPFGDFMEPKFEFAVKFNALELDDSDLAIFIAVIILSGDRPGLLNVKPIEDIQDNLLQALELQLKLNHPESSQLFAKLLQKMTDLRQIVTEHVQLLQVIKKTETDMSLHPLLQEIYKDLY
The test is described as follows: Agonist activity at human PPAR-gamma expressed in african green monkey CV-1 cells after 24 hrs by luciferase reporter gene assay.

For test [3], the target named is T3, Peroxisome proliferator-activated receptor alpha (Homo sapiens, UniProt Q07869).
T3 sequence (Q07869 whole entry): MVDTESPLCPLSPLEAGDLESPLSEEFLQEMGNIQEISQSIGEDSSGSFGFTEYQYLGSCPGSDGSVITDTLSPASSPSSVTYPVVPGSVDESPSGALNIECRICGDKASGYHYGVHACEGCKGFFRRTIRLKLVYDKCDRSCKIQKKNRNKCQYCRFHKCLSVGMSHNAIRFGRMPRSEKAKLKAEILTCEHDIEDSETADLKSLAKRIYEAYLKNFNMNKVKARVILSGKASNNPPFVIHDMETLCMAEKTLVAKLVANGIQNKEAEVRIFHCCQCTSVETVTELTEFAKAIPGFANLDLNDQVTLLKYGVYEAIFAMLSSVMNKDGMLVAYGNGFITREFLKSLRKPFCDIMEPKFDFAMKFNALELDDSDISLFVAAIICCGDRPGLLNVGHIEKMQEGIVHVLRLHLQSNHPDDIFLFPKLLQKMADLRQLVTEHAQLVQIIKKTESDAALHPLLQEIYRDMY
The test is described as follows: Agonist activity at human PPAR-alpha expressed in african green monkey CV-1 cells after 24 hrs by luciferase reporter gene assay. An outline of the steps: as §1

Some results are limits rather than exact numbers.

On to `CCC(Oc1ccc([Se]Cc2sc(-c3ccc(C(F)(F)F)c(F)c3)nc2C)cc1C)C(=O)O` (stereo not given), for which the EC50 in test [1] is 0.007 µM; in test [2], 0.271 µM; in test [3], greater than 1 µM.

With `Cc1cc([Se]Cc2sc(-c3ccc(C(F)(F)F)c(F)c3)nc2C)ccc1OC(C)(C)C(=O)O`, the results for the concentration giving a half-maximal response (EC50) in test [1], in test [2] and in test [3] were 0.0018 µM, 0.29 µM and 0.0246 µM, respectively.

Consider `CCC(Oc1ccc([Se]Cc2sc(-c3ccc(C(F)(F)F)cc3)nc2C)cc1C)C(=O)O` (stereo not given), for which the EC50 in test [1] is 0.0062 µM; in test [2], greater than 1 µM; in test [3], 0.0831 µM.

For `Cc1cc([Se]Cc2sc(-c3ccc(C(F)(F)F)c(F)c3)nc2C)ccc1OCC(=O)O`, the EC50 in test [1] was 0.001 µM; in test [2] it was greater than 1 µM; in test [3], 0.35 µM.

On to `Cc1cc([Se]Cc2sc(-c3ccc(C(F)(F)F)cc3)nc2C)ccc1OC(C)(C)C(=O)O`, for which the EC50 worked out at 0.0045 µM in test [1], 0.1 µM in test [2] and 0.0152 µM in test [3].
